Activity calls are given as the source filed them. No cut-off for these calls is given here.

Consider one molecule from ChEMBL document CHEMBL2146366, “Discovery of microsomal triglyceride transfer protein (MTP) inhibitors with potential for decreased active metabolite load compared to dirlotapide” (Bioorg Med Chem Lett, 2011).

Series [1] has as its system Rattus norvegicus. The series can be described thus: Antiobesity activity in high fat diet-induced obese Sprague-Dawley rat assessed as reduction of triglyceride accumulation in liver at 3 mg/kg, po qd for 7 days relative to control. In kind it is functional. The arrangement: scale not given: the % may be the effect or the level left. In short, it runs like this: (§1)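 Seven-day rat study: once-daily oral dosing at 3, 10 or 30 mg/kg, with 1, 3 and 100 mg/kg also used for one series. Compounds were given as spray-dried dispersions in hydroxypropylmethylcellulose acetate succinate. Food intake, body weight, liver TG and serum ALT were measured against vehicle. Systemic exposure was reported as AUC (ng h/mL). Significance versus vehicle was set at P ≤ 0.05.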

Series [2] concerns Rattus norvegicus. The series can be described thus: Antiobesity activity in high fat diet-induced obese Sprague-Dawley rat assessed as reduction of food intake at 100 mg/kg, po administered daily for 3 days relative to dirlotapide. The arrangement: scale not given: the % may be the effect or the level left. In kind it is functional. In short, it runs like this:
(§2)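 Male Sprague–Dawley rats (~300 g, n = 5 per group) were acclimatized for seven days to a high-fat diet (45% kcal from fat). They received three consecutive daily oral gavage doses 1.5 h before the dark cycle. Vehicle was SEDDS:H2O 10:90, with SEDDS made of Miglyol 812 10%, triacetin 30%, polysorbate 80 20% and Capmul MCM 30%. Food intake was recorded during dosing, and liver TG was measured afterwards, both against vehicle.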

Series [3] has as its system Rattus norvegicus. Put plainly: Antiobesity activity in high fat diet-induced obese Sprague-Dawley rat assessed as reduction in body weight at 3 mg/kg, po administered daily for 3 days relative to dirlotapide. Type of series: functional. The arrangement: scale not given: the % may be the effect or the level left.
The test system of series [4] is Rattus norvegicus. The series can be described thus: Antiobesity activity in high fat diet-induced obese Sprague-Dawley rat assessed as reduction in body weight at 1 mg/kg, po administered daily for 3 days relative to dirlotapide. In kind it is functional. The arrangement: scale not given: the % may be the effect or the level left.
Series [5] relates to Rattus norvegicus. The series can be described thus: Antiobesity activity in high fat diet-induced obese Sprague-Dawley rat assessed as reduction of food intake at 100 mg/kg, po administered daily for 3 days relative to control. In kind it is functional. The arrangement: scale not given: the % may be the effect or the level left. In short, it runs like this: as §2
Series [6] concerns Rattus norvegicus. Put plainly: Antiobesity activity in high fat diet-induced obese Sprague-Dawley rat assessed as reduction in body weight at 10 mg/kg, po administered with 25% SDD formulation daily for 3 days relative to dirlotapide. Type of series: functional. The arrangement: scale not given: the % may be the effect or the level left.
Series [7] relates to Rattus norvegicus. Put plainly: Antiobesity activity in po dosed high fat diet-induced obese Sprague-Dawley rat assessed as reduction of food intake administered daily for 3 days. Type of series: functional. Particulars: 72 h, read-out: MED. In a few lines: as §2
The test system of series [8] is Rattus norvegicus. Put plainly: Antiobesity activity in high fat diet-induced obese Sprague-Dawley rat assessed as reduction in body weight at 30 mg/kg, po administered daily for 3 days relative to control. The arrangement: scale not given: the % may be the effect or the level left. In kind it is functional.
The test system of series [9] is Rattus norvegicus. Put plainly: Antiobesity activity in high fat diet-induced obese Sprague-Dawley rat assessed as reduction of body weight at 30 mg/kg, po qd for 7 days. Type of series: functional. The arrangement: scale not given: the % may be the effect or the level left. In a few lines:
as §1

Series [10] concerns Rattus norvegicus. Put plainly: Toxicity in high fat diet-induced obese Sprague-Dawley rat assessed as change in serum ALT level at 3 mg/kg, po qd for 7 days relative to control. In kind it is organism-based. The arrangement: dose 3 mg/kg, route oral. The settings on record: in vivo, 168 h. In short, it runs like this:
(§3)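 Seven-day study in high-fat-diet rats. Compound was given once daily by mouth as a spray-dried dispersion, with vehicle controls. Serum ALT was measured alongside food intake, body weight, liver TG and systemic exposure (AUC). ALT is expressed as % change versus vehicle, with significance set at P ≤ 0.05.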

The test system of series [11] is Rattus norvegicus. Put plainly: Antiobesity activity in high fat diet-induced obese Sprague-Dawley rat assessed as triglyceride accumulation in liver at 30 mg/kg, po administered daily for 3 days relative to control. In kind it is functional. In a few lines:
as §2

Series [12] deals with Rattus norvegicus. The series can be described thus: Antiobesity activity in high fat diet-induced obese Sprague-Dawley rat assessed as triglyceride accumulation in liver at 3 mg/kg, po administered daily for 3 days relative to control. In kind it is functional, organism-based. The arrangement: dose 3 mg/kg. In short, it runs like this:
as §2

The subject of series [13] is Rattus norvegicus. The series can be described thus: Toxicity in high fat diet-induced obese Sprague-Dawley rat assessed as change in serum ALT level at 30 mg/kg, po qd for 7 days relative to control. Type of series: organism-based. The arrangement: dose 30 mg/kg, route oral. The settings on record: in vivo, 168 h. In a few lines:
as §3

Series [14] deals with Rattus norvegicus. Put plainly: Antiobesity activity in high fat diet-induced obese Sprague-Dawley rat assessed as reduction of food intake at 10 mg/kg, po administered daily for 3 days relative to dirlotapide. The arrangement: scale not given: the % may be the effect or the level left. In kind it is functional. In a few lines: as §2
Series [15] deals with Rattus norvegicus. Put plainly: Antiobesity activity in po dosed high fat diet-induced obese Sprague-Dawley rat assessed as reduction of reduction of triglyceride accumulation in liver administered daily for 3 days. Type of series: functional. The settings on record: 72 h, read-out: MED. In a few lines: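 Male Sprague–Dawley rats (about 300 g; n = 5 per group) were acclimatized for seven days to a high-fat diet (45% kcal from fat). They received three consecutive daily oral gavage doses in SEDDS:H₂O 10:90 vehicle 1.5 h before the dark cycle. Food intake was recorded, and liver TG was then measured against the vehicle group.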

The subject of series [16] is Rattus norvegicus. Put plainly: Antiobesity activity in high fat diet-induced obese Sprague-Dawley rat assessed as reduction of food intake at 30 mg/kg, po administered daily for 3 days relative to control. In kind it is functional. The arrangement: scale not given: the % may be the effect or the level left. In short, it runs like this: as §2
Series [17] relates to Rattus norvegicus. Put plainly: Antiobesity activity in high fat diet-induced obese Sprague-Dawley rat assessed as reduction of triglyceride accumulation in liver at 30 mg/kg, po qd for 7 days relative to control. Type of series: functional. The arrangement: scale not given: the % may be the effect or the level left. In a few lines:
as §1

A short description of series [18]: Oral bioavailability in rat at 30 mg/kg. The settings on record: in vivo. Type of series: ADME, organism-based.
Series [19] deals with Rattus norvegicus. Put plainly: Antiobesity activity in high fat diet-induced obese Sprague-Dawley rat assessed as reduction in body weight at 10 mg/kg, po administered with 25% SDD formulation daily for 3 days relative to control. In kind it is functional. The arrangement: scale not given: the % may be the effect or the level left.
In series [20] the test system is Rattus norvegicus. Put plainly: Antiobesity activity in high fat diet-induced obese Sprague-Dawley rat assessed as reduction of food intake at 10 mg/kg, po administered with 25% SDD formulation daily for 3 days relative to dirlotapide. Type of series: functional. The arrangement: scale not given: the % may be the effect or the level left. In a few lines:
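Three-day oral dosing study in male Sprague–Dawley rats (~300 g, n = 5 per group) fed a high-fat diet (45% kcal from fat). Animals received daily gavage doses 1.5 h before the dark cycle. Compound was given as a spray-dried dispersion made by spray drying compound with hydroxypropylmethylcellulose acetate succinate. Food intake was recorded during dosing and liver TG measured afterwards, both against vehicle.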

In series [21] the test system is Rattus norvegicus. The series can be described thus: Antiobesity activity in high fat diet-induced obese Sprague-Dawley rat assessed as reduction of triglyceride accumulation in liver at 10 mg/kg, po administered daily for 3 days relative to dirlotapide. In kind it is functional. The arrangement: scale not given: the % may be the effect or the level left. In short, it runs like this: as §2

Series [22] concerns Rattus norvegicus. Put plainly: Drug metabolism in rat assessed as formation of N-(2-((4-fluorobenzyl)(methyl)amino)-2-oxo-1-phenylethyl)-2-(4'-(1-hydroxy-2-methylpropan-2-yl)biphenyl-2-ylcarboxamido)quinoline-6-carboxamide at 30 mg/kg, po administered as single dose. Type of series: ADME, organism-based. The arrangement: dose 30 mg/kg, route oral. Particulars: in vivo.
Series [23] deals with Rattus norvegicus. Put plainly: Antiobesity activity in high fat diet-induced obese Sprague-Dawley rat assessed as reduction of food intake at 10 mg/kg, po qd for 7 days relative to control. Type of series: functional. The arrangement: scale not given: the % may be the effect or the level left. In short, it runs like this:
as §1

A word on the bioavailability: it is dose-corrected exposure relative to a reference, in per cent. Take `CN(Cc1ccc(F)cc1)C(=O)[C@@H](NC(=O)c1ccc2nc(NC(=O)c3ccccc3-c3ccc(C(C)(C)C)cc3)ccc2c1)c1ccccc1`: the Activity with Rattus norvegicus [1] is 43%; in the series on Rattus norvegicus [2], 35%; in the series on Rattus norvegicus [3] it was 10%; in the series on Rattus norvegicus [4] it was 25%; in the series with Rattus norvegicus [5], 47%; in the series with Rattus norvegicus [6] it was 32%. In addition, the Activity with Rattus norvegicus [8] is recorded as 89%; in the series with Rattus norvegicus [9], 220%; in the series with Rattus norvegicus [10] it was 168%; in the series with Rattus norvegicus [11] it was 102%; in the series with Rattus norvegicus [13], 237%; with Rattus norvegicus [14] it was 46%. Further, the Activity in the series on Rattus norvegicus [16] was 41%; in the series with Rattus norvegicus [17], 212%; in the series with Rattus norvegicus [19] it was 96%; in the series with Rattus norvegicus [20], 8%; in the series with Rattus norvegicus [21], 120%; with Rattus norvegicus [23] it was 51%. The minimal effective dose with Rattus norvegicus [7] and in the series with Rattus norvegicus [15] was 3 mg/kg throughout. In the series on Rattus norvegicus [12], the result was inactive. In series [18], this molecule registered a bioavailability of less than 3%. In addition, in the series with Rattus norvegicus [22], the Drug metabolism entry is “Active”.
